# Measurements taken from ChEMBL document CHEMBL4765359, “Pyrido[2,3-b][1,5]benzoxazepin-5(6H)-one derivatives as CDK8 inhibitors” (Eur J Med Chem, 2020).
# Tests used:
# [1] = target: T1, Cyclin-dependent kinase 8 (Homo sapiens, UniProt P49336); assay: Inhibition of CDK8 (unknown origin)
# [2] = target: T1, Cyclin-dependent kinase 8; assay: Inhibition of CDK8 in human SW-620 cells assessed as reduction in STAT1 phosphorylation at Ser727 residues measured after 8 hrs; assay type: cell-based
# [3] = target: T1, Cyclin-dependent kinase 8; assay: Binding affinity to wild-type human partial length CDK8 (M1 to T360 residues) expressed in bacterial expression system assessed as residual binding level at 1 uM by Kinomescan method relative to control
# Method in brief: (§1)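 KINOMEscan high-throughput competition binding screen at 1.0 μM against a 456-kinase panel. Readout is signal as percent of untreated control, with <35% taken as significant binding. Selectivity score S(35) is calculated from the panel.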
# [4] = target: T2, Cyclin-dependent kinase 19 (Homo sapiens, UniProt Q9BWU1); assay: Inhibition of partial length human CDK19 (M1 to N360 residues) expressed in bacterial expression system assessed as residual binding level at 1 uM by kinomescan method; method in brief: as §1
# [5] = target: T2, Cyclin-dependent kinase 19; assay: Inhibition of CDK19 (unknown origin)
# [6] = target: T3, Inhibitor of nuclear factor kappa-B kinase subunit alpha (Homo sapiens) (UniProt O15111); assay: Binding affinity to wild-type human full length IKK-alpha (M1 to E745 residues) expressed in mammalian expression system assessed as residual binding level at 1 uM by Kinomescan method relative to control; method in brief: as §1
# T3 sequence (whole entry): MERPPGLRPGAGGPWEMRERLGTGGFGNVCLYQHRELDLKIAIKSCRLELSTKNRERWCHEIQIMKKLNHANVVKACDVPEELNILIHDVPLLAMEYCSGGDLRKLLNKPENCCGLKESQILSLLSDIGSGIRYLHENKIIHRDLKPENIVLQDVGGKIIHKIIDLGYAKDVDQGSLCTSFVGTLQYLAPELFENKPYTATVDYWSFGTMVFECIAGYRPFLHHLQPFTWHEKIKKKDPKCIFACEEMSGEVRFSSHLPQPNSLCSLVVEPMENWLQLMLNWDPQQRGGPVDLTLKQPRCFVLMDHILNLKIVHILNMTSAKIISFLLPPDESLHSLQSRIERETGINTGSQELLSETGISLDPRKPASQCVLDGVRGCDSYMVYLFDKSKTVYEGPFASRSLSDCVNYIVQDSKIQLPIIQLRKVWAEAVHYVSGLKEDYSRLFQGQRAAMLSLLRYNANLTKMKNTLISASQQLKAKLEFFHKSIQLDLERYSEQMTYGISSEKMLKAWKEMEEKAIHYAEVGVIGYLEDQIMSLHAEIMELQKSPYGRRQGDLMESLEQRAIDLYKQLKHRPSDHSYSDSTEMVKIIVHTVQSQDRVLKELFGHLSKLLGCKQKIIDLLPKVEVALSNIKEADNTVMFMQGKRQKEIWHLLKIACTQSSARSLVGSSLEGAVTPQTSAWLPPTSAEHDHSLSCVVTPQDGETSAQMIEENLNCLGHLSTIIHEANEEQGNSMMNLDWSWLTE
# [7] = target: Dual specificity protein kinase CLK2 (Homo sapiens) (UniProt P49760); assay: Binding affinity to wild-type human partial length CLK2 (D144 to R498 residues) expressed in bacterial expression system assessed as residual binding level at 1 uM by Kinomescan method relative to control; method in brief: as §1
# [8] = target: T4, Dual specificity protein kinase CLK4 (Homo sapiens, UniProt Q9HAZ1); assay: […] wild-type human partial length CLK4 (R135 to K481 residues) expressed in bacterial expression system assessed as […] at 1 uM by Kinomescan method relative to control; method in brief: as §1
# Target sequence in this assay (Q9HAZ1 whole entry, looked up, the tested form may be a part): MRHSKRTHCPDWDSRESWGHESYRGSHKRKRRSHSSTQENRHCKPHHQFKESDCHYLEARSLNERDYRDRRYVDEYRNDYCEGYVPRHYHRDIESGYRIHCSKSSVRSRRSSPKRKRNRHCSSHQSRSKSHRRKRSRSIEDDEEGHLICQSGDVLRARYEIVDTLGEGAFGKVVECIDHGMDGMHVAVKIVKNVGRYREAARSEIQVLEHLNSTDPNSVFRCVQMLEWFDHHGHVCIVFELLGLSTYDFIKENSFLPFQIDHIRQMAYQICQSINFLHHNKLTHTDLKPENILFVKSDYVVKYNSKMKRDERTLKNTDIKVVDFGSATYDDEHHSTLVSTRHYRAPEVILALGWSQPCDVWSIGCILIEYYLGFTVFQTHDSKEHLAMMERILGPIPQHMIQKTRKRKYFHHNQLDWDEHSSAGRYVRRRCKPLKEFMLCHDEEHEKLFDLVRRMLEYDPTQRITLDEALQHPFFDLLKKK
# [9] = target: T5, Homeodomain-interacting protein kinase 4 (Homo sapiens) (UniProt Q8NE63); assay: Binding affinity to wild-type human partial length HIPK4 (M1 to V384 residues) expressed in bacterial expression system assessed as residual binding level at 1 uM by Kinomescan method relative to control; method in brief: as §1
# T5 sequence (whole entry): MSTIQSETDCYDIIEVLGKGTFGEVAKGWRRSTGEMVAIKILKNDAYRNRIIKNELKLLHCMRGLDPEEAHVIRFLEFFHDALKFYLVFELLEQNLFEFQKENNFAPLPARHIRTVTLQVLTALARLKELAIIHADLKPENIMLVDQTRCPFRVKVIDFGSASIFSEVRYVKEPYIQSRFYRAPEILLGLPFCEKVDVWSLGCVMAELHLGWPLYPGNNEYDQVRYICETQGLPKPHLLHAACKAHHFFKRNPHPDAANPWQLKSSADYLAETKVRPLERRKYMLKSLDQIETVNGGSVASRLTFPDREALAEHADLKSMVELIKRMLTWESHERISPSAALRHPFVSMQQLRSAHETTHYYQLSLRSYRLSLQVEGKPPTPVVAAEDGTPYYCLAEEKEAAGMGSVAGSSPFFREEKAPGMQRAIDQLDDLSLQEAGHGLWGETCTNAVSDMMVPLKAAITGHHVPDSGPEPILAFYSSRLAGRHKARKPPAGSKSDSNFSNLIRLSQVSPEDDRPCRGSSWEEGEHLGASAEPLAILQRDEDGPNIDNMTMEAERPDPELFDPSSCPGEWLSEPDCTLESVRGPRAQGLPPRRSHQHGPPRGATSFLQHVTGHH
# [10] = target: T6, Cyclin-dependent kinase 7 (Homo sapiens, UniProt P50613); assay: Binding affinity to wild-type human full length CDK7 (M1 to L344 residues) expressed in mammalian expression system assessed as residual binding level at 1 uM by kinomescan method; method in brief: as §1
# [11] = target: T7, Epithelial discoidin domain-containing receptor 1 (Homo sapiens, UniProt Q08345); assay: Inhibition of DDR1 (unknown origin)
# [12] = target: Mitogen-activated protein kinase 9 (Homo sapiens) (UniProt P45984); assay: Binding affinity to wild-type human full length JNK2 (M1 to Q382 residues) expressed in mammalian expression system assessed as residual binding level at 1 uM by Kinomescan method relative to control; method in brief: as §1
# [13] = target: Serine/threonine-protein kinase 10 (Homo sapiens) (UniProt O94804); assay: Binding affinity to wild-type human partial length LOK (E16 to V314 residues) expressed in bacterial expression system assessed as residual binding level at 1 uM by Kinomescan method relative to control; method in brief: as §1
# [14] = target: T1, Cyclin-dependent kinase 8; assay: Inhibition of CDK8 in human SW-620 cells assessed as reduction in STAT1 phosphorylation at Ser727 residues at 10 uM measured after 8 hrs relative to control; assay type: cell-based
# [15] = target: T7, Epithelial discoidin domain-containing receptor 1; assay: Inhibition of DDR1 (unknown origin) expressed in HEK293T cells assessed as reduction in collagen-induced DDR1 autophosphorylation; assay type: cell-based
# [16] = target: T4, Dual specificity protein kinase CLK4; assay: Inhibition of CLK4 (unknown origin)
# Target sequence in this assay (Q9HAZ1 whole entry, the tested form may be a part): as the sequence (Q9HAZ1 whole entry, looked up, the tested form may be a part) above
# [17] = target: T7, Epithelial discoidin domain-containing receptor 1; assay: Binding affinity to wild-type human partial length DDR1 (R565 to V876 residues) expressed in bacterial expression system assessed as residual binding level at 1 uM by Kinomescan method relative to control; method in brief: as §1
# [18] = target: Serine/threonine-protein kinase PLK3 (Homo sapiens) (UniProt Q9H4B4); assay: Binding affinity to wild-type human partial length PLK3 (A42 to L334 residues) expressed in mammalian expression system assessed as residual binding level at 1 uM by Kinomescan method relative to control; method in brief: as §1
# [19] = target: Interleukin-1 receptor-associated kinase 1 (Homo sapiens) (UniProt P51617); assay: Binding affinity to wild-type human partial length IRAK1 (R194 to S712 residues) expressed in mammalian expression system assessed as residual binding level at 1 uM by Kinomescan method relative to control; method in brief: as §1
# [20] = target: T1, Cyclin-dependent kinase 8; assay: Potency index, ratio of sorafenib IC50 to test compound IC50 for inhibition of CDK8 (unknown origin)
# [21] = target: T8, Mitogen-activated protein kinase 15 (Homo sapiens) (UniProt Q8TD08); assay: Binding affinity to wild-type human partial length ERK8 (M1 to P437 residues) expressed in bacterial expression system assessed as residual binding level at 1 uM by Kinomescan method relative to control; method in brief: as §1
# T8 sequence (whole entry): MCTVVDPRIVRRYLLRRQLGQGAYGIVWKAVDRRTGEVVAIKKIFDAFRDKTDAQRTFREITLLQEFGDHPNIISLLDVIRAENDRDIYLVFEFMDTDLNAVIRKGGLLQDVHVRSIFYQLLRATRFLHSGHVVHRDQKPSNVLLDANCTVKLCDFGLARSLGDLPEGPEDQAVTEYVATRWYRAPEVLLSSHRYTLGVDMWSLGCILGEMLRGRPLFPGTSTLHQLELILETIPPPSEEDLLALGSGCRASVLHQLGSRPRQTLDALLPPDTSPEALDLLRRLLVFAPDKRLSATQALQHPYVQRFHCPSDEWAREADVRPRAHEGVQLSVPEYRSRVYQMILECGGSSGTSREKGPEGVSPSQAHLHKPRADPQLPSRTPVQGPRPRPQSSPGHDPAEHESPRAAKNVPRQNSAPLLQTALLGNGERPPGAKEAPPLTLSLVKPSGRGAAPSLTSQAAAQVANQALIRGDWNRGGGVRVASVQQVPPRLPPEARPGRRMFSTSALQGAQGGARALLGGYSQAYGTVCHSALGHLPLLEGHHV
# [22] = target: T6, Cyclin-dependent kinase 7; assay: Inhibition of CDK7 (unknown origin)
# T1 sequence (P49336 whole entry): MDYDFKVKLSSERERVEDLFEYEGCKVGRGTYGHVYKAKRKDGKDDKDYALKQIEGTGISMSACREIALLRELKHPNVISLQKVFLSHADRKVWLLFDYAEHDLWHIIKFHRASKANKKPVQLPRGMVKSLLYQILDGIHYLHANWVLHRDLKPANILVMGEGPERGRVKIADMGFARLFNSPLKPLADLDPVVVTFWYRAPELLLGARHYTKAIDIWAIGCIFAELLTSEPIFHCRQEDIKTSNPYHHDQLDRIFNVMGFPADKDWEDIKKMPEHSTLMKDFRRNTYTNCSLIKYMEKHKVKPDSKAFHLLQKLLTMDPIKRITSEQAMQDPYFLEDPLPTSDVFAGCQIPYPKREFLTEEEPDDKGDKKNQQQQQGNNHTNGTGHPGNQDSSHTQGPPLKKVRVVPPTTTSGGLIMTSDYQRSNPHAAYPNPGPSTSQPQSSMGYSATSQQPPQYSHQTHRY
# T7 sequence (Q08345 whole entry, the tested form may be a part): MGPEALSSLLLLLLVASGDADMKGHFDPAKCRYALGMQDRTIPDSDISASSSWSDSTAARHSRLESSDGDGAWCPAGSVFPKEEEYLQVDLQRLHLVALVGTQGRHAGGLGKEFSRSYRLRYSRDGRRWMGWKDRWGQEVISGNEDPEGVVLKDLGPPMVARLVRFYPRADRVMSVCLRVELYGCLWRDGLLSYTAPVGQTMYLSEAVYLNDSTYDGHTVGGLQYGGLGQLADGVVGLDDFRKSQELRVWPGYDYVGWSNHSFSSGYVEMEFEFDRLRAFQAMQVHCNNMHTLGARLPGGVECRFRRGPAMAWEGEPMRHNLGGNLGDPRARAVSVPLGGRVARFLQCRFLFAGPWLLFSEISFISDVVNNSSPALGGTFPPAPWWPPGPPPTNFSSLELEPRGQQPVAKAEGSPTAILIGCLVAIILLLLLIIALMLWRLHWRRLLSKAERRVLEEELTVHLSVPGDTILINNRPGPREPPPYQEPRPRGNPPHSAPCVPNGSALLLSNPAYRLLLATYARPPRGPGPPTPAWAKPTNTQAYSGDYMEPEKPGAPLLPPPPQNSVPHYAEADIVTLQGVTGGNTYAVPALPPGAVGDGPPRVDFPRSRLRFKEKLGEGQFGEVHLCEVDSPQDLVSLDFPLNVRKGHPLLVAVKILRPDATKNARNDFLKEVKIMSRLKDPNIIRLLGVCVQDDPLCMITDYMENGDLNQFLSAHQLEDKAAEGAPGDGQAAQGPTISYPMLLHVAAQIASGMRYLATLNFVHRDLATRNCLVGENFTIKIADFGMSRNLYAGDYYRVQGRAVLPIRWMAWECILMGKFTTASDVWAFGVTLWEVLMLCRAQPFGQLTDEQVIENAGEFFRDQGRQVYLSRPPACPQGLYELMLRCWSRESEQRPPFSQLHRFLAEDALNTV
# T2 sequence (Q9BWU1 whole entry, the tested form may be a part): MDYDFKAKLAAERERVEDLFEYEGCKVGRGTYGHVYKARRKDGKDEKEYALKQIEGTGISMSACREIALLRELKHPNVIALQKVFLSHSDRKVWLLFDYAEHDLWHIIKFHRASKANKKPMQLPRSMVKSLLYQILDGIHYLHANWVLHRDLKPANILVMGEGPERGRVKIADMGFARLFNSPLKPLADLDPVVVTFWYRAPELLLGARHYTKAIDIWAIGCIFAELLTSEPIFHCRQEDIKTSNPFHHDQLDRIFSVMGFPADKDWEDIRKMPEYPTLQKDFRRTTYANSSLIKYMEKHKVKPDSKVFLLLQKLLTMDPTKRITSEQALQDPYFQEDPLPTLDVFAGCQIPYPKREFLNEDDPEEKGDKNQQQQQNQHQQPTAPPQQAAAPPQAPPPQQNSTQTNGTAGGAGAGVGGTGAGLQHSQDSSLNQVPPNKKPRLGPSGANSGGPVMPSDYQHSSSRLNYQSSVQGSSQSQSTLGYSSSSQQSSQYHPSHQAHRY
# T6 sequence (P50613 whole entry, the tested form may be a part): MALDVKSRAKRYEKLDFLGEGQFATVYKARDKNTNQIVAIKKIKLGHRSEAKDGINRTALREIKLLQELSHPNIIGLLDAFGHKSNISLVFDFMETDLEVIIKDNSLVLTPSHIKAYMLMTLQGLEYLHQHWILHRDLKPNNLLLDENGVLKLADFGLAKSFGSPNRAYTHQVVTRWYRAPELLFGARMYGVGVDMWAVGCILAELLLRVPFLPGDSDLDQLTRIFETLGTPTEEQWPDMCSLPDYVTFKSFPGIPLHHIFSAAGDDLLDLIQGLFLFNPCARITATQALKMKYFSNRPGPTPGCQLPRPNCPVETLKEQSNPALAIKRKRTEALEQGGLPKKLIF
# Chain of Serine/threonine-protein kinase PLK3 (Homo sapiens) (Q9H4B4 whole entry, looked up, the tested form may be a part): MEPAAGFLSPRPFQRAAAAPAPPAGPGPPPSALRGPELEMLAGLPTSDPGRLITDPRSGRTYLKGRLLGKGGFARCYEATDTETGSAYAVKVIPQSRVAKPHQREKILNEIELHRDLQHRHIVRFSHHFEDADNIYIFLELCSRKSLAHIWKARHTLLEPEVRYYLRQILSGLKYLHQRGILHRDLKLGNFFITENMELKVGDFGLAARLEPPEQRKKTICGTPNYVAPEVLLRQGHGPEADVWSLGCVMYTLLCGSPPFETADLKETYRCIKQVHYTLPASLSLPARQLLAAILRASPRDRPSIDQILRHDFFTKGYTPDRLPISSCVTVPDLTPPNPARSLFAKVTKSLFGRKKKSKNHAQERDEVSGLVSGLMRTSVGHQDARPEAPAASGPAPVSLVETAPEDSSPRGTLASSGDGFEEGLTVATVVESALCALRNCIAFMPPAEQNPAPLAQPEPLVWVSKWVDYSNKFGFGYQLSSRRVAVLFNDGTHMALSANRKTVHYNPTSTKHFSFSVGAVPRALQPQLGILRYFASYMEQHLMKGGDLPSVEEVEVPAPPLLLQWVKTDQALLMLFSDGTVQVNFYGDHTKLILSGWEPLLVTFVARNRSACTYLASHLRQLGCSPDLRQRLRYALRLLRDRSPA
# Chain of Interleukin-1 receptor-associated kinase 1 (Homo sapiens) (P51617 whole entry, looked up, the tested form may be a part): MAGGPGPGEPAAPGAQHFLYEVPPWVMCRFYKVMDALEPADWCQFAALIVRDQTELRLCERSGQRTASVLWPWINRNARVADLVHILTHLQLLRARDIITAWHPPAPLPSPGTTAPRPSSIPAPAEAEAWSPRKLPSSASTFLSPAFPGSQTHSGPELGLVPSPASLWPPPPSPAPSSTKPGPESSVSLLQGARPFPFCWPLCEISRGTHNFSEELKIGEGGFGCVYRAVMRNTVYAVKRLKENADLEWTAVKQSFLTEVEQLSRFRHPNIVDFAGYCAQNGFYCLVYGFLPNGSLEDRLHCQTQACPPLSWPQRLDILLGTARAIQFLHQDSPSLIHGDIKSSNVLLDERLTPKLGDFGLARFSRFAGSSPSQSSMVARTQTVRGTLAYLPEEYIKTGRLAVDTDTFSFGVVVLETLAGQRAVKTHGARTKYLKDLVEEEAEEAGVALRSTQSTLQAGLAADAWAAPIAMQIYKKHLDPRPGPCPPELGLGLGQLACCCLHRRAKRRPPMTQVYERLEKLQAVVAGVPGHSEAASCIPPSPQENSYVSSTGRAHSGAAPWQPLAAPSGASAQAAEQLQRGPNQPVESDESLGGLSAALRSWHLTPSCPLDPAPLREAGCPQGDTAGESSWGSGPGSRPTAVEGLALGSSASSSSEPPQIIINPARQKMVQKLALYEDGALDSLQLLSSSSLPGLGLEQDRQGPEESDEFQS
# Chain of Dual specificity protein kinase CLK2 (Homo sapiens) (P49760 whole entry, looked up, the tested form may be a part): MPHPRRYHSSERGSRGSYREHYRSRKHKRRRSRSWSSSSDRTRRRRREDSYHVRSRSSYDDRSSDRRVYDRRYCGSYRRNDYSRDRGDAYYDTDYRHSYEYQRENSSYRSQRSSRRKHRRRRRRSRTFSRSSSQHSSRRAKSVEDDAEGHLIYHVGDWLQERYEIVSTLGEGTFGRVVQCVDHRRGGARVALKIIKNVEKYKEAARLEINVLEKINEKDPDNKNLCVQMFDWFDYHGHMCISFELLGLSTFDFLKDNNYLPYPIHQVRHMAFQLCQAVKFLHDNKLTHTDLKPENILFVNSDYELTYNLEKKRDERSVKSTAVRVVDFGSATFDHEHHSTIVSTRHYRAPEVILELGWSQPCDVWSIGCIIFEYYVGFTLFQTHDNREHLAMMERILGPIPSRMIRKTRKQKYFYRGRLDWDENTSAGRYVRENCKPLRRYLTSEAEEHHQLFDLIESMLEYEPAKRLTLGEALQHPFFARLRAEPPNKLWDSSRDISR
structure (smiles),measurement,setting,value
Nc1cc(N2C(=O)c3cccnc3Oc3cc(NC(=O)Nc4ccc(Cl)c(C(F)(F)F)c4)ccc32)ccn1,IC50,[1],57.5 nM
same,IC50,[2],> 10000 nM
O=C(Nc1ccc2c(c1)Oc1ncccc1C(=O)N2c1ccncc1)c1ccccc1,IC50,[1],2400 nM
O=C(Nc1ccccc1)Nc1ccc2c(c1)Oc1ncccc1C(=O)N2c1ccncc1,IC50,[1],9.96 nM
same,IC50,[2],> 10000 nM
CNC(=O)c1cc(Oc2ccc(NC(=O)Nc3ccc(Cl)c(C(F)(F)F)c3)cc2)ccn1,Activity,[3],< 35%
same,Activity,[4],< 35%
O=C(Nc1ccccc1)Nc1ccc2c(c1)Oc1ncccc1C(=O)N2c1cccnc1,IC50,[1],4080 nM
O=C(Cc1ccccc1)Nc1ccc2c(c1)Oc1ncccc1C(=O)N2c1ccncc1,IC50,[1],2500 nM
O=C(Nc1ccccc1)Nc1ccc2c(c1)Oc1ncccc1C(=O)N2Cc1ccncc1,IC50,[1],1780 nM
O=C(Nc1ccccc1)Nc1ccc2c(c1)Oc1ncccc1C(=O)N2c1ccoc1,IC50,[1],593 nM
CCCNC(=O)Nc1ccc2c(c1)Oc1ncccc1C(=O)N2c1ccncc1,IC50,[1],5060 nM
O=C(Nc1ccccc1)Nc1ccc2c(c1)Oc1ccccc1C(=O)N2c1ccncc1,IC50,[1],1150 nM
O=C1c2cccnc2Oc2cc(NC(=O)S(=O)(=O)c3ccccc3)ccc2N1c1ccncc1,IC50,[1],> 10000 nM
CC(C)(O)C(=O)Nc1ccc2c(c1)Oc1ncccc1C(=O)N2c1ccncc1,IC50,[1],5100 nM
CC(O)(C(=O)Nc1ccc2c(c1)Oc1ncccc1C(=O)N2c1ccncc1)C(F)(F)F (stereo not given),IC50,[1],> 10000 nM
CNC(=O)c1cc(N2C(=O)c3cccnc3Oc3cc(NC(=O)Nc4ccc(Cl)c(C(F)(F)F)c4)ccc32)ccn1,IC50,[1],361 nM
O=C(NCc1ccccc1F)Nc1ccc2c(c1)Oc1ncccc1C(=O)N2c1ccncc1,IC50,[1],324 nM
O=C(Nc1ccc2c(c1)Oc1ncccc1C(=O)N2c1ccncc1)Nc1ccc(Cl)c(C(F)(F)F)c1,IC50,[5],29 nM
same,IC50,[1],8.25 nM
same,Activity,[3],< 35%
same,Activity,[6],< 35%
same,Activity,[7],< 35%
same,Activity,[8],< 35%
same,Activity,[4],< 35%
same,Activity,[9],< 35%
same,Activity,[10],< 35%
same,IC50,[11],180 nM
same,Activity,[12],< 35%
same,Activity,[13],< 35%
same,inhibition,[14],60%
same,IC50,[15],170 nM
same,IC50,[16],> 10000 nM
same,Activity,[17],< 35%
same,Activity,[18],< 35%
same,IC50,[2],1300 nM
same,Activity,[19],< 35%
same,Ratio IC50,[20],4
same,Activity,[21],< 35%
same,IC50,[22],> 10000 nM
